ChEMBL document CHEMBL3352222, “2-Hexylthio-β,γ-CH2-ATP is an effective and selective NTPDase2 inhibitor” (J Med Chem, 2014)

How the values were obtained:
[1] = target: T1, NTPDase2 (ectonucleoside triphosphate diphosphohydrolase 2) (Homo sapiens, UniProt Q9Y5L3); test: Stability assessed as human NTPDase2-mediated compound hydrolysis; type: ADME; conditions: human NTPDase2 enzyme, read-out: Drug degradation
T1 sequence (Q9Y5L3 whole entry): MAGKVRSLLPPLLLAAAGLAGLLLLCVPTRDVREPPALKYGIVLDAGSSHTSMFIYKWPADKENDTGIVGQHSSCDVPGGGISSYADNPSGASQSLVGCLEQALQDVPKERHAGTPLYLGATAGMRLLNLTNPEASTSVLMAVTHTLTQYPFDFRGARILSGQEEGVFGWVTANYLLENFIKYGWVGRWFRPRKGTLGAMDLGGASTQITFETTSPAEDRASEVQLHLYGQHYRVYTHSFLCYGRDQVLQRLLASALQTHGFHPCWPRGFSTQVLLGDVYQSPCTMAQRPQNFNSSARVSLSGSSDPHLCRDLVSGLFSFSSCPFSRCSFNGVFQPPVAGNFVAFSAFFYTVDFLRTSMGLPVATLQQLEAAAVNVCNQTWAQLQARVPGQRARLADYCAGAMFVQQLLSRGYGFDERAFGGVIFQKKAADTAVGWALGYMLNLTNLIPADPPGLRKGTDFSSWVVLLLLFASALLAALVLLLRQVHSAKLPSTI
In short: (§1)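 Each analogue offered as substrate to recombinant human NTPDase (COS-7 transfected cell protein extracts) at 37 °C, pH 7.4 Ca2+/Tris medium, 15 min; Pi released measured by malachite green at 630 nm; hydrolysis expressed relative to ATP set as 100%; mean ± SD of three independent experiments, each in duplicate.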

[2] = target: T2, NTPDase1 (ectonucleoside triphosphate diphosphohydrolase 1) (Homo sapiens, UniProt P49961); test: Stability assessed as human NTPDase1-mediated compound hydrolysis; type: ADME; conditions: human NTPDase1 enzyme, read-out: Drug degradation; in short: as §1
T2 sequence (P49961 whole entry): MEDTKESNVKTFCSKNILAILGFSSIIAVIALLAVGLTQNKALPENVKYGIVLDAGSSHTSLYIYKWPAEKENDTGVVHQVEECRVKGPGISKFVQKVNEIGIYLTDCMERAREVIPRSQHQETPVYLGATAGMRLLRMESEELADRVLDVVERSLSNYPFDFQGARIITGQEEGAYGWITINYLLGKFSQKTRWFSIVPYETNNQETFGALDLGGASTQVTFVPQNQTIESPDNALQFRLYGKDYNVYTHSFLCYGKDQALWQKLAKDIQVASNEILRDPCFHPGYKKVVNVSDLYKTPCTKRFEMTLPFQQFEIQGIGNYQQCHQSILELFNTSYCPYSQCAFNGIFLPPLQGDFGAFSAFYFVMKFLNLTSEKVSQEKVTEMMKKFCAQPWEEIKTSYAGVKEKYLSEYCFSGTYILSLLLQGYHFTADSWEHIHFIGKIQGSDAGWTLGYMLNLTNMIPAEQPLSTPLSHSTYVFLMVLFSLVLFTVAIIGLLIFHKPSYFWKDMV

[3] = target: T3, NTPDase3 (ectonucleoside triphosphate diphosphohydrolase 3) (Homo sapiens, UniProt O75355); test: Stability assessed as human NTPDase3-mediated compound hydrolysis; type: ADME; conditions: human NTPDase3 enzyme, read-out: Drug degradation; in short: as §1
T3 sequence (O75355 whole entry): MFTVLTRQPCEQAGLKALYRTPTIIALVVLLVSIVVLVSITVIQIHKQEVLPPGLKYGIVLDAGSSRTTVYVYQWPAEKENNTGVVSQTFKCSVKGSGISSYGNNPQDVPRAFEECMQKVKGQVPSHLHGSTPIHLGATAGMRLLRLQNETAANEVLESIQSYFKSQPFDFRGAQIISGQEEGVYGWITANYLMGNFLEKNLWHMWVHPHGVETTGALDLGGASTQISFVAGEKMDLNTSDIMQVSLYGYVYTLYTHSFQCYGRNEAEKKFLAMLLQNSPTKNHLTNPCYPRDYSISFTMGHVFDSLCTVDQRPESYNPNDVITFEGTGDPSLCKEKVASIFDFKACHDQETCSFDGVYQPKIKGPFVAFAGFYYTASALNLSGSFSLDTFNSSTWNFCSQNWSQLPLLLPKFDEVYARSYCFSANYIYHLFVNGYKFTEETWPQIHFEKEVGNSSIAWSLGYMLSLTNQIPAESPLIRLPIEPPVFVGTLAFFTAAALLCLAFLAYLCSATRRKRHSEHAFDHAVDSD

[4] = Stability assessed as human compound hydrolysis; conditions: read-out: Drug degradation
[5] = target: T4, Ectonucleoside triphosphate diphosphohydrolase 2 (Homo sapiens) (UniProt Q9Y5L3); test: Inhibition of recombinant human NTPDase2 transfected in COS-7 cells using ATP substrate at 100 uM relative to control; type: cell-based
T4 sequence (whole entry): T1 sequence (Q9Y5L3 whole entry)
In short: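 Extracts of COS-7 cells expressing human NTPDase2, preincubated 3 min at 37 °C in 5 mM CaCl2/80 mM Tris pH 7.4; ATP and compound both 100 μM; stopped at 15 min with malachite green, Pi at 630 nm; ATP alone set as 100%; mean ± SD of three experiments in triplicate.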

[6] = target: 5'-nucleotidase (Homo sapiens) (UniProt P21589); test: Inhibition of AMPase activity of human ecto-5'-nucleotidase using AMP substrate relative to control; conditions: concentration not given here
Chain of 5'-nucleotidase (Homo sapiens) (P21589 whole entry): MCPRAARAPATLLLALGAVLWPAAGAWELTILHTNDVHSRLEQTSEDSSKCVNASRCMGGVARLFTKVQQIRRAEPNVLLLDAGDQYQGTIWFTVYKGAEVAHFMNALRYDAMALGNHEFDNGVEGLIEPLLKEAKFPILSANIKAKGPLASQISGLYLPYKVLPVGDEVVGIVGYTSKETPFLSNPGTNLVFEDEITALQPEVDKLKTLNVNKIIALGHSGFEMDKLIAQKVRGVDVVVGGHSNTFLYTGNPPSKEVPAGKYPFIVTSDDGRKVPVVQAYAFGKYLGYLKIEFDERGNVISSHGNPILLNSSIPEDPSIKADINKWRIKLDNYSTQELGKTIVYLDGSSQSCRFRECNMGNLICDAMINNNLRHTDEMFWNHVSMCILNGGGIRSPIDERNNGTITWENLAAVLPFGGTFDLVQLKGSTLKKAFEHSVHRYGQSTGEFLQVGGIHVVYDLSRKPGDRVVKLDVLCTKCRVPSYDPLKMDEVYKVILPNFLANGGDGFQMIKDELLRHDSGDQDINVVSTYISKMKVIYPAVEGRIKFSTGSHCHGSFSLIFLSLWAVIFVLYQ
In short: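 Human ecto-5′-nucleotidase in protein extracts of transfected COS-7 cells; 3 min preincubation at 37 °C in 5 mM CaCl2/80 mM Tris pH 7.4 (or Tris-Ringer); started with 100 μM AMP, compound also 100 μM; stopped after 15 min with malachite green, Pi read at 630 nm; activity without compound set as 100%; mean ± SD, three experiments in triplicate.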

[7] = target: T5, Ectonucleoside triphosphate diphosphohydrolase 2 (Homo sapiens, UniProt Q9Y5L3); test: Inhibition of recombinant human NTPDase2 transfected in COS-7 cells using ATP substrate; type: cell-based
T5 sequence (Q9Y5L3 whole entry): T1 sequence (Q9Y5L3 whole entry)

[8] = target: T6, Ectonucleotide pyrophosphatase/phosphodiesterase family member 1 (Homo sapiens) (UniProt P22413); test: Inhibition of human NPP1 using pNP-TMP substrate relative to control; conditions: concentration not given here
T6 sequence (whole entry): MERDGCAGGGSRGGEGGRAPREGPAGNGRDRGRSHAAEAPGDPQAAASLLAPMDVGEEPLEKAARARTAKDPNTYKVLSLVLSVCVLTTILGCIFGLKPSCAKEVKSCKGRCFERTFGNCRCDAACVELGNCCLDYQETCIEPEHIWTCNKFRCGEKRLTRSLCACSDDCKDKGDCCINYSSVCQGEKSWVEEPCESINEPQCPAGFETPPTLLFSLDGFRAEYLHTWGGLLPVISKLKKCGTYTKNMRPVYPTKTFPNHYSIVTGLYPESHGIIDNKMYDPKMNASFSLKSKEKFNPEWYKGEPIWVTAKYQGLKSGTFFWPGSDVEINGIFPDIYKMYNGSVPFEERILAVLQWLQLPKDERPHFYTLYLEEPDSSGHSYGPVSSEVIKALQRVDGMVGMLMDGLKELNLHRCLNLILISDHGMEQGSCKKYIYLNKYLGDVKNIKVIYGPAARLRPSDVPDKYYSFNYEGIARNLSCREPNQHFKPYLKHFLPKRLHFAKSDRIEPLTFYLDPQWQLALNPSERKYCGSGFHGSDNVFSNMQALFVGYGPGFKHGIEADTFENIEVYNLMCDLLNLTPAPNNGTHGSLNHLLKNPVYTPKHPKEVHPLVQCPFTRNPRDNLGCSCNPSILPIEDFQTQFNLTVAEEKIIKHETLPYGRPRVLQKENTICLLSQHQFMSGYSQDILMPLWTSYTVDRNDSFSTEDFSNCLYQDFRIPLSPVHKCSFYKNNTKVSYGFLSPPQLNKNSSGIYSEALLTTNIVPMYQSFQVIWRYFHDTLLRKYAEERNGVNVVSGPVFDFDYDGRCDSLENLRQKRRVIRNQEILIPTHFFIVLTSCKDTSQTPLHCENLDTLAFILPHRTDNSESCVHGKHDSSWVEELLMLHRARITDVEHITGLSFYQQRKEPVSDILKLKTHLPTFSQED
In short: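 Extract of COS-7 cells transfected with human NPP1, preincubated 3 min at 37 °C in 1 mM CaCl2, 140 mM NaCl, 5 mM KCl, 50 mM Tris pH 8.5; started with 100 μM pNP-TMP, compound 100 μM; p-nitrophenol read at 410 nm after 15 min; activity without compound = 100%; mean ± SD, three experiments in triplicate.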

metabolised [1] [%] | metabolised [2] [%] | metabolised [3] [%] | metabolised [4] [%] | inhibition [5] [%] | inhibition [6] [%] | IC50 [7] [µM] | Ki [7] [µM] | inhibition [8] [%] | SMILES
77 | 87 | – | – | – | – | – | – | – | CNc1ncnc2c1ncn2[C@@H]1O[C@H](COP(=O)(O)OP(=O)(O)OP(=O)(O)O)[C@@H](O)[C@H]1O
11.5 | 44 | – | – | – | – | – | – | – | CCCCCCSc1nc(N)c2nnn([C@@H]3O[C@H](COP(=O)(O)OP(=O)(O)OP(=O)(O)O)[C@@H](O)[C@H]3O)c2n1
3 | 6 | 10 | 5 | 10 | – | – | – | – | O=P(O)(O)OC[C@H]1O[C@@H](n2cnc3c(N(Cc4ccccc4)Cc4ccccc4)ncnc32)[C@H](O)[C@@H]1O
0 | 22 | 2 | 20 | 42 | – | – | – | – | CCN(CC)c1ncnc2c1ncn2[C@@H]1O[C@H](COP(=O)(O)OP(=O)(O)OP(=O)(O)O)[C@@H](O)[C@H]1O
3 | 14 | 8 | 13 | 0 | – | – | – | – | O=P(O)(O)OP(=O)(O)OP(=O)(O)OC[C@H]1O[C@@H](n2cnc3c(N(Cc4ccccc4)Cc4ccccc4)ncnc32)[C@H](O)[C@@H]1O
0 | 0 | 4 | 2 | – | – | – | – | – | CN(C)c1ncnc2c1ncn2[C@@H]1O[C@H](COP(=O)(O)O)[C@@H](O)[C@H]1O
73 | 74 | – | – | – | – | – | – | – | CN(C)c1ncnc2c1ncn2[C@@H]1O[C@H](COP(=O)(O)OP(=O)(O)OP(=O)(O)O)[C@@H](O)[C@H]1O
2.8 | 2.3 | 0.8 | – | 70 | 10 | 40 | 21 | > 50 | CCCCCCSc1nc(N)c2ncn([C@@H]3O[C@H](COP(=O)(O)OP(=O)(O)CP(=O)(O)O)[C@@H](O)[C@H]3O)c2n1
38.5 | 73 | – | – | – | – | – | – | – | Nc1ncnc2c1nnn2[C@@H]1O[C@H](COP(=O)(O)OP(=O)(O)OP(=O)(O)O)[C@@H](O)[C@H]1O
